{"source": "ChEMBL document CHEMBL1125438", "about": "“Synthesis and anti-HIV activity of 4'-azido- and 4'-methoxynucleosides” (J Med Chem, 1992)"}
{"assay": "In vitro Cytotoxic concentration in mock-infected A3.01 cells - 100% toxicity.", "type": "functional, Homo sapiens", "summary_of_the_method": "(§1)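 Toxicity was read on mock-infected A3.01, H9 or PBL cells handled alongside the infected ones (3 h mock infection, wash). Compounds were 3-fold serially diluted (AZT 5-fold). Incubation lasted 7 days, with medium and compound changed on day 4. Cytotoxicity was graded by eye from cell morphology and death. […] Single determination.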", "units": {"CC100": "µM"}}
{"smiles": "Cc1cn(C2C=CC(CO)(N=[N+]=[N-])O2)c(=O)[nH]c1=O", "note": "(stereo not drawn)", "CC100": 7.4}
{"smiles": "[N-]=[N+]=N[C@]1(CO)O[C@@H](N2C=NC3C(=O)N=C(N)N=C32)C[C@@H]1O", "note": "(stereo partly drawn)", "CC100": 1.9}
{"smiles": "Cc1cn([C@H]2CC[C@](CO)(N=[N+]=[N-])O2)c(=O)[nH]c1=O", "CC100": 200}
{"smiles": "[N-]=[N+]=N[C@]1(CO)O[C@@H](n2cc(Cl)c(=O)[nH]c2=O)C[C@@H]1O", "CC100": ">1000"}
{"smiles": "Cc1cn([C@H]2CC[C@@](CO)(N=[N+]=[N-])O2)c(=O)[nH]c1=O", "CC100": 33.3}
{"smiles": "[N-]=[N+]=N[C@]1(CO)O[C@@H](n2ccc(=O)[nH]c2=O)[C@H](O)[C@@H]1O", "CC100": ">200"}
{"smiles": "[N-]=[N+]=N[C@]1(CO)O[C@@H](n2ccc(N)nc2=O)[C@H](O)[C@@H]1O", "note": "[4'-AZIDOCYTIDINE]", "CC100": 74.1}
{"smiles": "CO[C@H]1C[C@H](n2cc(C)c(=O)[nH]c2=O)O[C@@]1(CO)N=[N+]=[N-]", "CC100": ">200"}
{"smiles": "[N-]=[N+]=N[C@]1(CO)O[C@@H](n2ccc(N)nc2=O)C[C@@H]1O", "CC100": 1.9}
{"assay": "In vitro Cytotoxic concentration in mock-infected A3.01 cells.", "type": "functional, Homo sapiens", "summary_of_the_method": "as §1", "units": {"CC25": "µM"}}
{"smiles": "Cc1cn(C2C=CC(CO)(N=[N+]=[N-])O2)c(=O)[nH]c1=O", "note": "(stereo not drawn)", "CC25": 2.5}
{"smiles": "[N-]=[N+]=N[C@]1(CO)O[C@@H](N2C=NC3C(=O)N=C(N)N=C32)C[C@@H]1O", "note": "(stereo partly drawn)", "CC25": 0.21}
{"smiles": "Cc1cn([C@H]2CC[C@](CO)(N=[N+]=[N-])O2)c(=O)[nH]c1=O", "CC25": 22}
{"smiles": "[N-]=[N+]=N[C@]1(CO)O[C@@H](n2cc(Cl)c(=O)[nH]c2=O)C[C@@H]1O", "CC25": 1000}
{"smiles": "Cc1cn([C@H]2CC[C@@](CO)(N=[N+]=[N-])O2)c(=O)[nH]c1=O", "CC25": 11.1}
{"smiles": "[N-]=[N+]=N[C@]1(CO)O[C@@H](n2ccc(=O)[nH]c2=O)[C@H](O)[C@@H]1O", "CC25": ">200"}
{"smiles": "[N-]=[N+]=N[C@]1(CO)O[C@@H](n2ccc(N)nc2=O)[C@H](O)[C@@H]1O", "note": "[4'-AZIDOCYTIDINE]", "CC25": 8.2}
{"smiles": "CO[C@H]1C[C@H](n2cc(C)c(=O)[nH]c2=O)O[C@@]1(CO)N=[N+]=[N-]", "CC25": ">200"}
{"smiles": "[N-]=[N+]=N[C@]1(CO)O[C@@H](n2ccc(N)nc2=O)C[C@@H]1O", "CC25": 0.21}
{"assay": "Selectivity index is defined as CC25(A3.01 cells) / IC50(A3.01 cells)", "type": "functional", "summary_of_the_method": "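Selectivity index = CC25/IC50 within each line (A3.01, H9 or PBL). CC25 came from visual grading of mock-infected cells after 7 days. IC50 came from reverse transcriptase activity in infected-cell supernatants after 7 days, with medium and compound changed on day 4.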"}
{"smiles": "[N-]=[N+]=N[C@]1(CO)O[C@@H](N2C=NC3C(=O)N=C(N)N=C32)C[C@@H]1O", "note": "(stereo partly drawn)", "Selectivity index": 70}
{"smiles": "[N-]=[N+]=N[C@]1(CO)O[C@@H](n2cc(Cl)c(=O)[nH]c2=O)C[C@@H]1O", "Selectivity index": 17900}
{"smiles": "[N-]=[N+]=N[C@]1(CO)O[C@@H](n2ccc(=O)[nH]c2=O)[C@H](O)[C@@H]1O", "Selectivity index": ">2.74"}
{"smiles": "CO[C@H]1C[C@H](n2cc(C)c(=O)[nH]c2=O)O[C@@]1(CO)N=[N+]=[N-]", "Selectivity index": ">9.8"}
{"smiles": "[N-]=[N+]=N[C@]1(CO)O[C@@H](n2ccc(N)nc2=O)C[C@@H]1O", "Selectivity index": 53}
